Experimental data as given in ChEMBL document CHEMBL4334463, “Free Ligand 1D NMR Conformational Signatures To Enhance Structure Based Drug Design of a Mcl-1 Inhibitor (AZD5991) and Other Synthetic Macrocycles” (J Med Chem, 2019).

Key:
[1] = molecular target: T1, Induced myeloid leukemia cell differentiation protein Mcl-1 (Homo sapiens, UniProt Q07820); test: Inhibition of Mcl1 (unknown origin) by TR-FRET assay
Target sequence in this assay (Q07820 whole entry): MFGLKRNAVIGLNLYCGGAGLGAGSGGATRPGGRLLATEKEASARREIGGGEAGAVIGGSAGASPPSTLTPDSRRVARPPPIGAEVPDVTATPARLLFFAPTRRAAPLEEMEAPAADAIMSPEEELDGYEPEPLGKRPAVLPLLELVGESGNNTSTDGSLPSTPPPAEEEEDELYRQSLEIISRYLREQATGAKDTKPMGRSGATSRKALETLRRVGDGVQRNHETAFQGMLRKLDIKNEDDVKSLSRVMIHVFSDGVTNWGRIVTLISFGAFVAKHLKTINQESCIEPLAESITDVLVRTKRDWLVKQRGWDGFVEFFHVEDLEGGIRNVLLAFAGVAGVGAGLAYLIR

[2] = Lipophilicity, logD of the compound at pH 7.4; format: physicochemical; conditions: buffer
Method in brief: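 Shake-flask partitioning to determine logD, with the aqueous phase at pH 7.4.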

[3] = molecular target: T1, Induced myeloid leukemia cell differentiation protein Mcl-1; test: Binding affinity to Mcl-1 (unknown origin) by SPR assay
Target sequence in this assay (Q07820 whole entry, looked up): as the sequence (Q07820 whole entry) above

[4] = molecular target: T2, B-cell lymphoma 6 protein (Homo sapiens, UniProt P41182)
[5] = molecular target: T2, B-cell lymphoma 6 protein; test: Inhibition of Bcl6 (unknown origin) by TR-FRET assay
[6] = molecular target: T1, Induced myeloid leukemia cell differentiation protein Mcl-1
Target sequence in this assay (Q07820 whole entry): as above

Compound	Ki [1] [nM]	logD [2]	also measured
CC1CCN[C@@H](Cc2ccc(Cl)cc2)CC(=O)N[C@H]2CCc3ccccc3N(CC(=O)N[C@H](Cc3ccc(Cl)c(Cl)c3)CC(=O)N1C)C2=O (stereo in doubt; 11)	4960	–	–
N#Cc1cnn2c3cc(nc12)N1C[C@H](C[C@H]1CO)OC/C=C/COc1cc(cc2c1NC(=O)CC2)N3	–	2.2	T1/2 [4]: 2 min
C[C@@H]1CCCCN(C)c2cc(n3ncc(C#N)c3n2)Nc2cc3c(c(c2)O1)N(C)C(=O)CC3	–	4	IC50 [5]: 25 nM
N#Cc1cnn2c3cc(nc12)N1CC[C@@H](C1)OC/C=C/COc1cc(cc2c1NC(=O)CC2)N3	–	2.4	–
CNC(=O)C[C@@H](Cc1ccc(Cl)c(Cl)c1)NC(=O)CN1C(=O)[C@@H](NC(=O)C[C@@H](N)Cc2ccc(Cl)cc2)CCc2ccccc21	1990	3.8	–
CC1CCN[C@@H](Cc2ccc(Cl)cc2)CC(=O)N[C@H]2CCc3ccccc3N(CC(=O)N[C@H](Cc3ccc(Cl)c(Cl)c3)CC(=O)N1C)C2=O (stereo in doubt; 12)	300	–	–
N#Cc1cnn2c(Nc3ccc4c(c3)CCC(=O)N4)cc(N3CCC[C@H]3CC(=O)O)nc12	–	-0.4	–
CN1CCCN[C@@H](Cc2ccc(S(C)(=O)=O)cc2)CC(=O)N[C@H]2CCc3ccccc3N(CC(=O)N[C@H](Cc3ccc(Cl)c(CCc4ccccc4)c3)CC1=O)C2=O	–	4.1	T1/2 [6]: 0.3 min
C[C@@H]1CCN(C)C(=O)C[C@@H](Cc2ccc(Cl)c(Cl)c2)NC(=O)CN2C(=O)[C@H](CCc3ccccc32)NC(=O)C[C@H](Cc2ccc(Cl)cc2)N1	739	–	–
CN1CCCCCOc2cc(cc3c2N(C)C(=O)CC3)Nc2cc1nc1c(C#N)cnn21	–	3.6	IC50 [5]: 190 nM

Continued, in another order:

Ki [1] [nM]	logD [2]	Compound	also measured
48	–	C[C@H]1CCN(C)C(=O)C[C@@H](Cc2ccc(Cl)c(Cl)c2)NC(=O)CN2C(=O)[C@H](CCc3ccccc32)NC(=O)C[C@H](Cc2ccc(Cl)cc2)N1	–
290	3.6	Cc1nn(C)c(C)c1-c1cccc2c(CCCOc3cccc4ccccc34)c(C(=O)O)[nH]c12	Kd [3]: 480 nM
5210	3.7	O=C1C[C@@H](Cc2ccc(Cl)c(Cl)c2)NC(=O)CN2C(=O)[C@H](CCc3ccccc32)NC(=O)C[C@H](Cc2ccc(Cl)cc2)NCCCN1	–
–	2.3	N#Cc1cnn2c(Nc3ccc4c(c3)CCC(=O)N4)cc(N3CCC[C@H]3CO)nc12	–
155	4.3	CN1CCCN[C@@H](Cc2ccc(Cl)cc2)CC(=O)N[C@H]2CCc3ccccc3N(CC(=O)N[C@H](Cc3ccc(Cl)c(Cl)c3)CC1=O)C2=O	–
–	4.2	Cc1cc(CSCc2nn(C)c(C)c2-c2cccc3c(CCCOc4cccc5ccccc45)c(C(=O)O)[nH]c23)nn1C	–
